For data set [1], the system named is RAW264.7. The data set is described as follows: Cytotoxicity against mouse RAW264.7 cells at 100 uM after 8 hrs by MTT assay. It is filed as cell-based. To be noted: raw264.7, 8 h. (In general: Tetrazolium dyes change colour on reduction, which living cells bring about.)
Data set [2] concerns RAW264.7. Kind of data set: Antiinflammatory activity in mouse RAW264.7 cells assessed as inhibition of LPS-induced nitric oxide production at 50 to 100 uM after 24 hrs by Griess method. It is filed as functional. Further details: scale not given: the % may be the effect or the level left. A general note: The Griess reaction detects nitrite, a stable product of nitric oxide.

In data set [3] the test system is RAW264.7. The data set is described as follows: Antioxidant activity in LPS-stimulated mouse RAW264.7 cells assessed as induction of HO-1 mRNA expression at 100 uM after 4 hrs by RT-PCR analysis. In kind it is functional, cell-based.
Data set [4] concerns the target T1, Nuclear factor erythroid 2-related factor 2 (Mus musculus) (UniProt Q60795).
T1 sequence (whole entry): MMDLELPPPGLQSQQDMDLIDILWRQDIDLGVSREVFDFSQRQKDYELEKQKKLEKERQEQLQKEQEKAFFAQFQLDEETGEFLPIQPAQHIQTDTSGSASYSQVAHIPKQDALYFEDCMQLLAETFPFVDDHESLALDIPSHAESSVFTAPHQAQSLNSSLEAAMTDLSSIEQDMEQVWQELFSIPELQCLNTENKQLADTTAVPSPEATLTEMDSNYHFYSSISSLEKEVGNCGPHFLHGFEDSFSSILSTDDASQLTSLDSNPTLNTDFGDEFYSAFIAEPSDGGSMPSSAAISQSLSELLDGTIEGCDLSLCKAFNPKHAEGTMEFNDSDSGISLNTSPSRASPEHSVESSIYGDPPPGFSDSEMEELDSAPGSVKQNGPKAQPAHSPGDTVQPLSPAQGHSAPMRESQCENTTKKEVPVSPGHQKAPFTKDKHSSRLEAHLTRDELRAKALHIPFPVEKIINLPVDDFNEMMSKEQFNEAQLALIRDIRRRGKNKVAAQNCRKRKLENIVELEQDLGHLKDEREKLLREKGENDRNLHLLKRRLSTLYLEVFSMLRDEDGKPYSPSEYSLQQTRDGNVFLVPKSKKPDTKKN
Kind of data set: Induction of Nrf2-mediated HO1 mRNA expression in mouse RAW264.7 cells at 100 uM after 2 to 4 hrs by quantitative RT-PCR analysis relative to control. It is filed as cell-based.

Data set [5] concerns the target T1, Nuclear factor erythroid 2-related factor 2 (Mus musculus). The data set is described as follows: Induction of Nrf2-mediated HO1 mRNA expression in mouse RAW264.7 cells at 100 uM after 24 hrs by quantitative RT-PCR analysis relative to control. It is filed as cell-based.
For data set [6] the target is unchanged. The data set is described as follows: Induction of Nrf2-mediated NQO1 mRNA expression in mouse RAW264.7 cells at 100 uM after 2 to 4 hrs by quantitative RT-PCR analysis relative to control. In kind it is cell-based.
Data set [7] shares this target. Kind of data set: Induction of Nrf2-mediated NQO1 mRNA expression in mouse RAW264.7 cells at 100 uM after 24 hrs by quantitative RT-PCR analysis relative to control. In kind it is cell-based. In short, it runs like this:
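RAW 264.7 cells (DMEM, 10% FBS, 37°C, 5% CO2) exposed to 100 μM compound for a series of time points without stated LPS activation. Total RNA isolated, converted to cDNA, and NQO1 quantified by TaqMan real-time RT-PCR using mouse-specific assays. Fold change versus control derived by the ΔΔCt relative quantification method (40 cycles, 95/60 °C).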

Data set [8] shares this target. The data set is described as follows: Induction of Nrf2-mediated CAT mRNA expression in mouse RAW264.7 cells at 100 uM after 4 to 20 hrs by quantitative RT-PCR analysis relative to control. It is filed as cell-based.
For data set [9] the target is unchanged. The data set is described as follows: Induction of Nrf2 in mouse RAW264.7 cells assessed as […] in CAT mRNA expression at 100 uM after 24 hrs by quantitative RT-PCR analysis relative to control. In kind it is cell-based.

Calls of active or inactive are those of the source. No cut-off for these calls is given here.

Four compounds from ChEMBL document CHEMBL2034960, “Bryonolic acid transcriptional control of anti-inflammatory and antioxidant genes in macrophages in vitro and in vivo” (J Nat Prod, 2012) can be followed below.

On to `C=C(C)[C@@H]1CC[C@]2(C(=O)O)CC[C@]3(C)[C@H](CC[C@@H]4[C@@]5(C)CC[C@H](O)C(C)(C)[C@@H]5CC[C@]43C)[C@@H]12` [BETULINIC ACID], for which the Activity result in the data set with RAW264.7 [1] is “Toxic”.
Turning to `CC1(C)[C@@H](O)CC[C@]2(C)[C@H]3C(=O)C=C4[C@@H]5C[C@@](C)(C(=O)O)CC[C@]5(C)CC[C@@]4(C)[C@]3(C)CC[C@@H]12` [ENOXOLONE], the Activity result with RAW264.7 [1] was “Toxic”.
Turning to `CC1(C)CC[C@]2(C(=O)O)CC[C@]3(C)C(=CC[C@@H]4[C@@]5(C)CC[C@H](O)C(C)(C)[C@@H]5CC[C@]43C)[C@@H]2C1` [OLEANOLIC_ACID], the results for the Activity in the data set on RAW264.7 [2] and with RAW264.7 [1] were 85% and “Non-toxic”, respectively. The result (in the data set on RAW264.7 [3]; in data set [4]; in [6]; in data set [8]) was Active. Also, the outcome in data set [5], in data set [7] and in data set [9] was inactive.
For `C[C@H]1[C@H](C)CC[C@]2(C(=O)O)CC[C@]3(C)C(=CC[C@@H]4[C@@]5(C)CC[C@H](O)C(C)(C)[C@@H]5CC[C@]43C)[C@H]12` [URSOLIC ACID], in the data set with RAW264.7 [1], the Activity result is “Toxic”.
